In paper PMC3190583 (Journal of clinical pharmacology, 2010):
Where two headings read alike, the source gives them in different places. Marks after values point to notes of the source that are not given here.

What was measured:
[1] = neonates; cited from earlier work
[2] = Single-dose pharmacokinetics of pantoprazole delayed-release tablet, study 2; type: in vivo, human; conditions: for AUC / CL/F / Cmax / Tmax / Vd/F / half-life: human, plasma, po; for tlag: study 2, 12-16 y, median (range)
[3] = Safety and tolerability, on-treatment adverse events, study 2; type: in vivo, human; conditions: for Abdominal pain / Accidental injury / Fever / Headache / Otitis media: on-treatment AE; for Abdominal pain / Accidental injury / Fever / Headache / Otitis media / Any AE: patients (percent); for Any AE: on-treatment
Summary of the method: (§1)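 Patients randomized 1:1 to 20 or 40 mg delayed-release tablet once daily: about 28 days in study 1, at least 5 consecutive doses in study 2. On-treatment AEs were those occurring during dosing or within 48 h of the last dose. Vital signs were taken 2 h predose and 2, 8 and 12 h postdose on day 1. Physical exam and labs were done on the multiple-dose PK day. Telephone AE follow-up came 14 days after completion.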

[4] = Single-dose pharmacokinetics of pantoprazole delayed-release tablet, study 1; type: in vivo, human; conditions: for AUC / CL/F / Cmax / Tmax / Vd/F / half-life: human, plasma, po; for tlag: study 1, 6-11 y, median (range)
[5] = Safety and tolerability, on-treatment adverse events, study 1; type: in vivo, human; conditions: for Abdominal pain / Accidental injury / Fever / Headache / Otitis media / Upper respiratory infection: on-treatment AE; for Abdominal pain / Accidental injury / Fever / Headache / Otitis media / Upper respiratory infection / Any AE: patients (percent); for Any AE: on-treatment
Summary of the method: as §1

[6] = adults; cited from earlier work
[7] = study 2, 20 mg once daily (n = 11)
[8] = study 2, 40 mg once daily (n = 11)
[9] = study 2, 20 or 40 mg once daily
[10] = study 2, total of both doses (n = 22)
[11] = study 1, 20 mg once daily (n = 11)
[12] = study 1, 40 mg once daily (n = 13)
[13] = study 1, 20 or 40 mg once daily
[14] = study 1, total of both doses (n = 24)

Q: What does the source list for `COc1ccnc(C[S+]([O-])c2nc3ccc(OC(F)F)cc3[nH]2)c1OC` (centres unmarked) [pantoprazole]?
A: mean CL/F [1]: 3.67 mL/min/kg; AUC ([2]; 20 mg): 1300 ± 600 ng·h/mL; CL/F ([2]; 20 mg): 4.67 mL/min/kg; Cmax ([2]; 20 mg): 900 ± 500 ng/mL; Tmax ([2]; 20 mg): 1.5 h; Vd/F ([2]; 20 mg): 0.32 ± 0.22 L/kg; half-life ([2]; 20 mg): 0.8 ± 0.3 h; AUC ([2]; 40 mg): 4300 ± 3100 ng·h/mL; CL/F ([2]; 40 mg): 3 mL/min/kg; Cmax ([2]; 40 mg): 2200 ± 1400 ng/mL; Tmax ([2]; 40 mg): 2 h; Vd/F ([2]; 40 mg): 0.21 ± 0.06 L/kg; half-life ([2]; 40 mg): 0.9 ± 0.3 h; tlag ([2]; single oral 20 mg tablet, n = 9): 1.0 (0, 2.5) ^c h; tlag ([2]; single oral 40 mg tablet, n = 11): 1.0 (0, 8) h; Abdominal pain [3, 7]: 0; Accidental injury [3, 7]: 0; Fever [3, 7]: 0; Headache [3, 7]: 0; Otitis media [3, 7]: 0; Any AE [3, 7]: 2 (18.2); Abdominal pain [3, 8]: 2 (18.2); Accidental injury [3, 8]: 0; Fever [3, 8]: 1 (9.1); Headache [3, 8]: 1 (9.1); Otitis media [3, 8]: 0; Any AE [3, 8]: 4 (36.4); ECG, QTc changes [3, 9]: no abnormal QTc changes; serious AEs [3, 9]: no serious AEs; severity of all AEs [3, 9]: mild or moderate; Abdominal pain [3, 10]: 2 (9.1); Accidental injury [3, 10]: 0; Fever [3, 10]: 1 (4.5); Headache [3, 10]: 1 (4.5); Otitis media [3, 10]: 0; Any AE [3, 10]: 6 (27.3); AUC ([4]; 20 mg): 2500 ± 2100 ng·h/mL; CL/F ([4]; 20 mg): 6.83 mL/min/kg; Cmax ([4]; 20 mg): 1600 ± 1200 ng/mL; Tmax ([4]; 20 mg): 2 h; Vd/F ([4]; 20 mg): 0.43 ± 0.3 L/kg; half-life ([4]; 20 mg): 0.8 ± 0.2 h; AUC ([4]; 40 mg): 3800 ± 1800 ng·h/mL; CL/F ([4]; 40 mg): 6.67 mL/min/kg; Cmax ([4]; 40 mg): 2100 ± 1300 ng/mL; Tmax ([4]; 40 mg): 2 h; Vd/F ([4]; 40 mg): 0.4 ± 0.27 L/kg; half-life ([4]; 40 mg): 0.7 ± 0.2 h; tlag ([4]; single oral 20 mg tablet, n = 10): 1.0 (0.5, 2.0) h; tlag ([4]; single oral 40 mg tablet, n = 12): 0.8 (0, 1.0) ^b h; concentration of pantoprazole at 12 hours after the first dose ([4]; study 1, all patients, 20 or 40 mg, lower limit of quantitation 10 ng/mL): below the lower limit of quantitation; Abdominal pain [5, 11]: 3 (27.3); Accidental injury [5, 11]: 1 (9.1); Fever [5, 11]: 1 (9.1); Headache [5, 11]: 1 (9.1); Otitis media [5, 11]: 2 (18.2); Upper respiratory infection [5, 11]: 2 (18.2); Any AE [5, 11]: 9 (81.8); Abdominal pain [5, 12]: 1 (7.7); Accidental injury [5, 12]: 1 (7.7); Fever [5, 12]: 1 (7.7); Headache [5, 12]: 2 (15.4); Otitis media [5, 12]: 0; Upper respiratory infection [5, 12]: 0; Any AE [5, 12]: 7 (53.8); ECG, QTc changes [5, 13]: no abnormal QTc changes; serious AEs [5, 13]: no serious AEs; severity of all AEs [5, 13]: mild or moderate; Abdominal pain [5, 14]: 4 (16.7); Accidental injury [5, 14]: 2 (8.3); Fever [5, 14]: 2 (8.3); Headache [5, 14]: 3 (12.5); Otitis media [5, 14]: 2 (8.3); Upper respiratory infection [5, 14]: 2 (8.3); Any AE [5, 14]: 16 (66.7); accumulation on repeated once-daily dosing [6]: does not result in accumulation; half-life [6]: approximately 1 hour
